UBC13 polyUb: human UBC13 polyubiquitination inhibition. P61088. UBC13 polyubiquitin chain formation, TR-FRET. inhibition, % at 20 µM. 330,000 tested, 0.47% active; in the data active = inhibition above about 45%, passing the limit was not always enough
PREPL inh: inhibitors of human prolyl oligopeptidase-like enzyme PREPL; recombinant PREPL, fluorescence polarization activity-based probe; inhibition, % at 5.96 µM; 320,000 tested, 0.68% active; AID 2751
Target sequence (Q4J6C6 whole entry, looked up): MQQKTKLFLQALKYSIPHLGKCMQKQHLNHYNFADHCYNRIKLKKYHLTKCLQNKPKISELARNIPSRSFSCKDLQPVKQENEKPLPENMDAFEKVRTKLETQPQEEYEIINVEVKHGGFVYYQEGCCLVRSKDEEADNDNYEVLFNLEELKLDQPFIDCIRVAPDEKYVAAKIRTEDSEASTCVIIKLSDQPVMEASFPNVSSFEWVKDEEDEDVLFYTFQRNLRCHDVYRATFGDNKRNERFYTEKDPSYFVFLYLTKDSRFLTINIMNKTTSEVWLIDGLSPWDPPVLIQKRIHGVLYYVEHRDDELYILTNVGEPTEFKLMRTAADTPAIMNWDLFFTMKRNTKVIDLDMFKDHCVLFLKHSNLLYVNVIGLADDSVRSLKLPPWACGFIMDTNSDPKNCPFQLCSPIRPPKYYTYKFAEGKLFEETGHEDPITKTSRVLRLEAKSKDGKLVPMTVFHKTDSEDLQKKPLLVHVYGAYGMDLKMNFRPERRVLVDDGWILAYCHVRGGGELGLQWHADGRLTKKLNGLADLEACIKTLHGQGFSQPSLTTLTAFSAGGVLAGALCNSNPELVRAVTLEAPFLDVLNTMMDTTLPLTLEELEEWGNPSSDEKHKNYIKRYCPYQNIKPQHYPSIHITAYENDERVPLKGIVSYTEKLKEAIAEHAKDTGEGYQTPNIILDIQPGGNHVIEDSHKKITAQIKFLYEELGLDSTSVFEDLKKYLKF
RBBP9 inhibitor: blocks human serine hydrolase RBBP9; O75884; recombinant RBBP9, FP-Rh probe fluorescence polarization; inhibition, % at 7.94 µM; 220,000 tested, 0.2% active; AID 1515;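 active = inhibition above the campaign mean of all tested compounds plus 3 SD, cut at about 14% in these data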
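Controls: DMSO-treated enzyme wells and wells lacking RBBP9 | Material: RBBP9 protein | Technique: Fluorescence polarization | Replication: Single well per compound, no replicates | Buffer or medium: Tris-NaCl-Pluronic buffer, pH 8.0 | Timing: 30 min compound preincubation, 45 min probe labeling, 25 °C | Read-out basis: Percent inhibition from mP, scaled between DMSO and no-protein wells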
Rin1-Abl PPI inh: blocks binding of human Rin1 to Abl; inhibition, % at 7.35 µM; AID 588664; TR-FRET Rin1/Abl binding, biochemical; 360,000 tested, 0.4% active; P00519+Q13671; in the data active = inhibition above about 5%, passing the limit was not always enough
ALR inh: human ALR oxidase inhibition via reduced H2O2; inhibition, % (no concentration beside the values); P55789; purified ALR, DTT oxidation, H2O2 HRP-luminol luminescence; 290,000 tested, 3.8% active; AID 485317;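 active = mean replicate inhibition above about 79%, with every replicate also reaching it, limit read from the data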
UBC9 SUMO inh: inhibitors of human SUMOylation (UBC9); 290,000 tested, 0.36% active; HTRF SUMOylation assay, SAE1/SAE2 + UBC9, in vitro; inhibition, % at 35 µM; in the data active = inhibition above about 50%, passing the limit was not always enough
PREPL inh cf: human PREPL inhibition, confirmation. shares compounds with PREPL inh. inhibition, % at 5.96 µM. 2,000 tested, 67% active. recombinant PREPL, fluorescence polarization activity probe
Hits are given with their value; – = inactive; · = no result given. Rows were chosen to be rich in hits. Some 4.3% of all compounds tested hit in one or more screens of this group. Cut-off read from the data, not from the text of the source, unless noted: active = inhibition above about 43%; inactive = the rest.

SMILES | UBC13 polyUb | PREPL inh | RBBP9 inhibitor | Rin1-Abl PPI inh | ALR inh | UBC9 SUMO inh | PREPL inh cf
Cc1ccc(C)n1-c1ccc(C(=O)NN)s1 | – | 56.5 | – | – | · | – | –
COc1cc(OC)cc(OC(=O)C2CCN(S(=O)(=O)c3ccc(OC)c(OC)c3)CC2)c1 | – | – | · | – | – | · | ·
COc1cc(NC(=O)C2(C)CCN2C(=O)C(C)C)cc(OC)c1OC (centres undefined) | · | · | · | – | · | · | ·
CC(C)(C)C(=O)CNCC(=O)C(C)(C)C | – | – | – | – | – | – | ·
Cc1c(N)cccc1N | – | 49.6 | · | – | 85.7 | · | –
N#Cc1ncc(Cc2ccccc2)nc1C#N | – | 52.1 | · | – | · | – | –
COc1ccc(CNC(=O)c2c(N)n(CCCN3CCOCC3)c3nc4ccccc4nc23)cc1 | – | 69.5 | – | – | – | – | 50.3
O=C(NCCc1ccccc1)c1ccc2c(c1)S(=O)(=O)c1cc(Cl)ccc1C2=O | – | 56.2 | · | – | – | · | –
COc1ccc(OC)c(CCNC(=O)CCCc2nnc3n(C)c(=O)c4sccc4n23)c1 | – | – | · | – | – | – | ·
O=C(C[n+]1ccc2ccccc2c1)c1cccc2ccccc12 | – | 51.7 | – | – | – | – | –
CC(C)(C)C(=O)/C(=C/c1ccc(Cl)cc1)n1cncn1 | – | · | · | – | – | – | ·
Nc1cc(C(=O)O)ccc1Nc1ccccc1 | – | – | – | – | · | – | ·
N#Cc1c(N)nc2c3c(sc(=N)c2c1N)NC(=O)CC3c1ccccc1 (centres undefined) | – | 50.4 | – | – | – | – | –
O=C(N/N=C/c1ccc(OCc2ccccc2)cc1)c1cc[n+](Cc2ccccc2)cc1 | – | 52.8 | – | – | – | – | –
CCOC(=O)C1=CN(Cc2ccco2)S(=O)(=O)NC1CC (centres undefined) | · | · | · | – | · | · | ·
COc1ccc(/C=N/Nc2cc(C)nc3c(C)cccc23)cc1 | – | 47.6 | · | – | – | – | 47.1
O=C(Nc1ccccc1)/C(=C\c1ccccc1)NC(=O)c1ccco1 | – | – | – | – | – | – | ·
COc1ccc(CCNC(=O)c2cc3c(=O)n4cccc(C)c4nc3n(CCCN3CCOCC3)c2=N)cc1 | – | 53.4 | · | – | – | – | 56.4
CCN1C(=O)/C(=C\N(C)C)c2ccccc21 | – | – | – | – | · | – | ·
Cc1c(Cl)c([N+](=O)[O-])nn1CCCC(=O)Nc1ccc(Cl)cc1Cl | – | – | – | – | – | – | ·
CC1CC(=Cc2ccc(N)cc2)C(=O)O1 (centres undefined) | · | · | · | – | · | · | ·
Nc1c(C(=O)NCc2ccc(F)cc2)c2nc3ccccc3nc2n1CCCN1CCOCC1 | – | 61.2 | – | – | – | – | 46.4
Cc1occc1-c1nnc(SCc2nc3ccccc3c(=O)n2CC#N)n1C | – | 43.2 | – | – | – | – | –
CN(C)c1ncnc2c1ncn2[C@H]1CN(Cc2ccc3c(c2)OCO3)C[C@@H](CO)O1 | · | · | · | – | · | · | ·
CCNc1cc(O)ccc1C | – | 69.5 | · | – | – | · | –
SMILES | UBC13 polyUb | PREPL inh | RBBP9 inhibitor | Rin1-Abl PPI inh | ALR inh | UBC9 SUMO inh | PREPL inh cf
CCOC(=O)C1=C(CS(=O)(=O)c2ccccc2)NC(=O)NC1c1cc(OC)c(O)c(OC)c1 (centres undefined) | – | – | · | – | – | – | ·
CCOC(=O)Nc1sc2nc(C)cc(C)c2c1-n1cccc1 | – | – | – | – | – | – | ·
O=C(NNc1c2ccccc2nc2ccccc12)c1ccccc1O | – | 46.3 | – | – | 98.8 | – | –
CC1CC(C)CN(CCCNC(=O)Cc2c(C(=O)O)[nH]c3ccccc23)C1 (centres undefined) | – | – | – | – | – | – | ·
O=c1c2ccccc2c(C=NCCCN2CCOCC2)c(O)n1Cc1ccc2c(c1)OCO2 | – | 43.7 | – | – | – | – | –
Cc1noc(C)c1S(=O)(=O)Nc1ccc2c(c1)C(=O)N([C@@H](C)CO)C[C@H](C)[C@@H](CN(C)Cc1ccc(C(F)(F)F)cc1)OCCCC[C@H](C)O2 | · | · | · | – | · | · | ·
Nc1c(C(=O)NCc2ccccc2)c2nc3ccccc3nc2n1CCCN1CCOCC1 | – | 44.6 | – | – | – | 98.5 | –
Cc1ccc(S(=O)(=O)N2C[C@H]3n4c(=O)ccc(=O)n4C[C@H](OC(=O)NCc4ccccc4F)[C@@]3(O)C2)cc1 | · | · | · | – | · | · | ·
CSCC[C@H](NC(=O)[C@H](Cc1ccccc1)n1c(=O)[nH]c2ccccc2c1=O)C(=O)N1CCC(C(=O)O)CC1 | – | – | · | – | · | – | ·
CC(=O)N1CCC(=NNc2nc3ccccc3[nH]2)CC1 | – | 54.2 | – | – | 99.6 | – | –
Cc1c(Cl)c([N+](=O)[O-])nn1CCCC(=O)Nc1cccc(Cl)c1Cl | – | 47.3 | – | – | – | – | –
O=C(O)c1ccc(CSc2nnc(-c3ccncc3)n2-c2ccc(Br)cc2)cc1 | – | – | – | – | – | – | ·
COc1ccc(-c2nc3ccccn3c2/N=C/c2ccc(OC)c(OC)c2)cc1O | – | – | – | – | · | – | ·
COc1ccc(C(CCN2CCOCC2)c2c(OC)cc(OC)c3c(-c4ccccc4)cc(=O)oc23)cc1 (centres undefined) | · | · | · | – | · | · | ·
CCCN1CCc2c(sc(NC(=S)NC(=O)c3ccccc3)c2C#N)C1 | – | 61.1 | – | – | – | – | –
CCC1(C)Cc2ccccc2-c2[nH][nH]c(=O)c21 (centres undefined) | – | – | – | – | – | – | ·
COc1ccc(C(=O)Oc2cc(N)n(S(=O)(=O)c3ccccc3)n2)cc1 | – | – | – | – | – | – | ·
CN(CC(=O)Nc1ccccc1Br)C(=O)CCCSc1nc2ccccc2[nH]1 | – | – | · | – | – | · | ·
CCC(CNc1cc(OC)cc2cccnc12)NC1CCCCC1 (centres undefined) | · | 54.3 | – | – | – | 101.5 | 44.0
O=C1C=CC(n2cc(F)c(=O)[nH]c2=O)O1 (centres undefined) | · | · | · | – | · | · | ·
COc1cc2c(cc1OC)C(c1ccc(Br)cc1)N(C(=O)c1ccccc1C(=O)O)CC2 (centres undefined) | – | – | · | – | · | – | ·
O=C(COc1ccccc1)NNc1c2ccccc2nc2ccccc12 | – | 45.5 | – | – | 98.1 | – | –
Nc1cc([N+](=O)[O-])cc2oc(-c3ccccc3)cc12 | – | 52.8 | · | – | – | – | 54.3
COc1cc(C(CCN2CCOCC2)c2c(OC)cc(OC)c3c(-c4ccccc4)cc(=O)oc23)cc(OC)c1OC (centres undefined) | · | · | · | – | · | · | ·
CCCCOC(=O)c1ccc(NC(=O)COC(=O)CN2C(=O)NC3(CCCC3)C2=O)cc1 | – | – | · | – | · | – | ·
SMILES | UBC13 polyUb | PREPL inh | RBBP9 inhibitor | Rin1-Abl PPI inh | ALR inh | UBC9 SUMO inh | PREPL inh cf
Cc1nn(S(=O)(=O)c2ccc(Br)cc2)c(C)c1S(=O)(=O)N1CCOCC1 | – | – | · | – | – | – | ·
COc1ccc(-c2c(-c3ccc4c(c3)OCO4)c3ccccc3n2C)cc1 | · | · | · | – | · | · | ·
COc1cc(/C=C(\C#N)c2ccccn2)ccc1OCc1ccccc1Cl | · | 47.1 | – | – | – | – | –
Oc1ccc(Nc2nc(N3CCCC3)c3ccccc3n2)cc1 | – | 72.3 | – | – | – | – | 65.7
O=C(Nc1ccc2c(c1)OCCO2)c1cccc2nc3ccccc3nc12 | – | 48.8 | – | – | – | – | 60.1
COc1ccc(Nc2nc(N3CCCCC3)c3ccccc3n2)cc1 | – | 59.7 | – | – | – | – | –
CC(=O)c1cccc(NC(=O)CSc2nc(=O)n(CCN3CCOCC3)c3c2CCC3)c1 | – | – | · | – | – | · | ·
COc1ccc(OCC(=O)NNc2c3ccccc3nc3ccccc23)cc1 | – | 43.7 | – | – | 99.6 | – | 50.2
